Measurements: ChEMBL document CHEMBL1208689, “5-Lipoxygenase-activating protein inhibitors. Part 3: 3-{3-tert-Butylsulfanyl-1-[4-(5-methoxy-pyrimidin-2-yl)-benzyl]-5-(5-methyl-pyridin-2-ylmethoxy)-1H-indol-2-yl]-2,2-dimethyl-propionic acid (AM643)-A potent FLAP inhibitor suitable for topical administration” (Bioorg Med Chem Lett, 2010)
The source made the active and inactive calls. No cut-off for these calls is given here.

What was measured:
[1] = target: T1, Arachidonate 5-lipoxygenase-activating protein (Homo sapiens, UniProt P20292); test: Binding affinity to FLAP in human PMN by radioligand displacement assay
T1 sequence (P20292 whole entry): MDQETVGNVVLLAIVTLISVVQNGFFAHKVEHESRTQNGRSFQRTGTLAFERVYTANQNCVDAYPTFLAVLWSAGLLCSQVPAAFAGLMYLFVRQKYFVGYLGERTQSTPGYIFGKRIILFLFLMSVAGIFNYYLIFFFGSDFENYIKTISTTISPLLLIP
How it was run: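 Tritiated-ligand displacement from FLAP-containing membranes; IC50, n = 6.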

[2] = Terminal half life in rat at 1 mg/kg, iv; format: ADME, organism-based; set-up: dose 1 mg/kg, route intravenous; conditions: in vivo, read-out: beta t1/2 (converted)
How it was run: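 Rat given 1 mg/kg intravenously in 10% EtOH/40% PEG400/50% water; plasma concentration–time profile used for terminal half-life.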

[3] = tested on: Blood; test: Inhibition of […]-induced LTB4 synthesis in rat whole blood after 4 hrs; format: functional, tissue-based
[4] = target: Prostaglandin G/H synthase 1 (Homo sapiens, UniProt P23219); test: Inhibition of COX1
Sequence of Prostaglandin G/H synthase 1 (P23219 whole entry): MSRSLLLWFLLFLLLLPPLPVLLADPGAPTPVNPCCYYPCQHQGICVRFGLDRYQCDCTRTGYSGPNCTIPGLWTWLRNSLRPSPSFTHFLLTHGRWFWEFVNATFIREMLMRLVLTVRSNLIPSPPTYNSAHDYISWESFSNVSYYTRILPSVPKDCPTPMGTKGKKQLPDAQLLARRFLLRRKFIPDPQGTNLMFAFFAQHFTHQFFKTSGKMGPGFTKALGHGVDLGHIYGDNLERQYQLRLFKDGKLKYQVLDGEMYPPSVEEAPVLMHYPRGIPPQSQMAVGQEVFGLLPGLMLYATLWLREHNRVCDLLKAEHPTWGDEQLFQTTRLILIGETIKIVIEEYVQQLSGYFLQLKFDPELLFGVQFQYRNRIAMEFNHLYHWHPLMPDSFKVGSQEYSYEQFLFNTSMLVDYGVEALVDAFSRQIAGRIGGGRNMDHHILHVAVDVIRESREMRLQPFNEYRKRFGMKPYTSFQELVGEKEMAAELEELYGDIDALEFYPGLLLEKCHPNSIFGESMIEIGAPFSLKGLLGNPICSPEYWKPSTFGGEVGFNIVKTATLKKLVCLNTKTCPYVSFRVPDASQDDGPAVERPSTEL

[5] = target: T2, Prostaglandin G/H synthase 2 (Homo sapiens, UniProt P35354); test: Inhibition of COX2
T2 sequence (P35354 whole entry): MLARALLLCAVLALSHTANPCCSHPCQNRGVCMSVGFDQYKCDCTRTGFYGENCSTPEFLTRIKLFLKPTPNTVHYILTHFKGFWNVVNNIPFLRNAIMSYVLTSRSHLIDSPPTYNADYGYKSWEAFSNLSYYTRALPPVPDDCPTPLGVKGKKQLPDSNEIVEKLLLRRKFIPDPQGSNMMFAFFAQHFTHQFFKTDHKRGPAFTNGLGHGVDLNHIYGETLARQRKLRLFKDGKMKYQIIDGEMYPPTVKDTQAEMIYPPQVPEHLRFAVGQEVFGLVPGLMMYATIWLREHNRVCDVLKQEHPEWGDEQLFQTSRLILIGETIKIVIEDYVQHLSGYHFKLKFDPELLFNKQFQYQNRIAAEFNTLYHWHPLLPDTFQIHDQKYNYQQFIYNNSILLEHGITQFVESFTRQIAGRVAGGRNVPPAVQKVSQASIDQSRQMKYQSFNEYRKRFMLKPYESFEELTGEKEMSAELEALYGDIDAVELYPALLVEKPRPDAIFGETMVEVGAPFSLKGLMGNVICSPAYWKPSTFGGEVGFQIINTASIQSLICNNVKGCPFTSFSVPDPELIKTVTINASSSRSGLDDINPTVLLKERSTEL

[6] = tested on: Rattus norvegicus; test: Skin irritant activity in abraded rat skin model treated topically after 72 hrs; format: ADME, organism-based; conditions: in vivo, topical_or_ocular
How it was run: (§1)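 Healthy male rats shaved and skin abraded; 2 mL of 10 mg/mL solution in topical vehicle applied over 20% of body area, occluded 24 h, site then cleaned. Draize scoring for erythema/edema and body weight followed over 72 h.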

[7] = tested on: Blood; test: Inhibition of […]-induced LTB4 synthesis in human whole blood after 15 mins; format: functional, tissue-based; conditions: 0.25 h
[8] = tested on: Mus musculus; test: Inhibition of arachidonic acid-induced ear edema in mouse at 30 mg/kg, po administered 4 hrs before arachidonic acid challenge; format: functional
How it was run: (§2)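 Mice given 30 mg/kg orally in 0.5% methocel 4 h before AA (4 mg in 40 µL ethanol) on one ear, ethanol alone on the other. After 30 min, 6 mm punches weighed and assayed for LTB4 and CysLTs. n = 3/group; means ± SEM; two-tailed t-test versus vehicle.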

[9] = tested on: Mus musculus; test: Inhibition of arachidonic acid-induced LTB4 production in mouse ear at 30 mg/kg, po administered 4 hrs before arachidonic acid challenge; format: functional; how it was run: as §2
[10] = target: Cytochrome P450 3A4 (Homo sapiens, UniProt P08684); test: Inhibition of CYP3A4; format: ADME
Sequence of Cytochrome P450 3A4 (P08684 whole entry): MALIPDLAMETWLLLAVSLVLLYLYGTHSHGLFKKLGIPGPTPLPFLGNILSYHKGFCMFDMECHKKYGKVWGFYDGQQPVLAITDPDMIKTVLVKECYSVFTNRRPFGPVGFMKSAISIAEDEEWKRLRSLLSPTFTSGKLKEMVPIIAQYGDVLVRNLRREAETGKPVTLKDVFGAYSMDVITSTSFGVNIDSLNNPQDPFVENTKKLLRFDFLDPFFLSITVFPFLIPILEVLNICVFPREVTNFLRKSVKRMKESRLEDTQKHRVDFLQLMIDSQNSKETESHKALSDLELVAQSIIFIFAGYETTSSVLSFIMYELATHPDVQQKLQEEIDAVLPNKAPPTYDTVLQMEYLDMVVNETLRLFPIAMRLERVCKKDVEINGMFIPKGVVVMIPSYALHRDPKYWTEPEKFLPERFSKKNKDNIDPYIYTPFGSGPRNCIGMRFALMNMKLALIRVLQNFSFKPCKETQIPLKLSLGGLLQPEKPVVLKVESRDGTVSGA

[11] = tested on: Blood; test: Inhibition of […]-induced LTB4 synthesis in mouse whole blood after 4 hrs; format: functional, tissue-based
[12] = tested on: Blood; test: Inhibition of […]-induced LTB4 synthesis in human whole blood after 5 hrs; format: functional, tissue-based
[13] = tested on: Mus musculus; test: Inhibition of arachidonic acid-induced cysteinyl leukotriene production in topically dosed mouse ear; format: functional, organism-based
How it was run: (§3)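 AA (4 mg/ear in ethanol) applied topically to mouse ear, compound applied topically at 0.01% or 0.1%. After 30 min, 6 mm ear punches weighed and assayed for CysLTs and LTB4. n = 3/group; means ± SEM; ANOVA with Dunnett's post hoc test, or t-test, versus vehicle.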

[14] = tested on: Rattus norvegicus; test: Skin irritant activity in abraded rat skin model at 10 mg/mL (2 mL), topical after 72 hrs; conditions: in vivo
[15] = tested on: Mus musculus; test: Inhibition of arachidonic acid-induced ear edema in topically dosed mouse at 1 to 10%; format: functional, organism-based
[16] = target: Cytochrome P450 2D6 (Homo sapiens, UniProt P10635); test: Inhibition of CYP2D6; format: ADME
Sequence of Cytochrome P450 2D6 (P10635 whole entry): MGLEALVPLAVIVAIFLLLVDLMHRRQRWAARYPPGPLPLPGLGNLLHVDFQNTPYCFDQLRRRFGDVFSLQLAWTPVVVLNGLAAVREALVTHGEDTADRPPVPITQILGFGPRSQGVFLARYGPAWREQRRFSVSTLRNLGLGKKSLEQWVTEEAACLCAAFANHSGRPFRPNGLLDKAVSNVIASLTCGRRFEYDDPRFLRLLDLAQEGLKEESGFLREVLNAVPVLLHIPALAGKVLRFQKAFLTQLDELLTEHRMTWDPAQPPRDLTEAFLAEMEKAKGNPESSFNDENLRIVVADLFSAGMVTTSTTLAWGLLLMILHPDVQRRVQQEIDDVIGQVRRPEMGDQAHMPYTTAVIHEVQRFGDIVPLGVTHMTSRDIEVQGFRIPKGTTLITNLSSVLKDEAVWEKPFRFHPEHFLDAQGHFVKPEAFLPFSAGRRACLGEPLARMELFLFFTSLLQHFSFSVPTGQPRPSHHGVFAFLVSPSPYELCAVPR

[17] = Solubility of the compound in propylene glycol; format: physicochemical
[18] = tested on: Mus musculus; test: Inhibition of arachidonic acid-induced LTB4 production in topically dosed mouse at 1 to 10%; format: functional, organism-based
[19] = tested on: Mus musculus; test: Inhibition of arachidonic acid-induced ear edema in topically dosed mouse at 0.1%; format: functional; how it was run: as §3
[20] = tested on: Blood; test: Inhibition of […]-induced LTB4 synthesis in mouse whole blood after 15 mins; format: functional, tissue-based; conditions: 0.25 h
[21] = tested on: Rattus norvegicus; test: Skin irritant activity in abraded rat skin model at 10 mg/mL (2 mL), topical after 72 hrs; conditions: in vivo; remark: listed apart in the source
[22] = Drug level in mouse plasma at 30 mg/kg, po after 4.5 hrs; conditions: read-out: Drug uptake
[23] = tested on: Mus musculus; test: Inhibition of arachidonic acid-induced cysteinyl leukotriene production in mouse ear at 30 mg/kg, po administered 4 hrs before arachidonic acid challenge; format: functional; how it was run: as §2
[24] = tested on: Blood; test: Inhibition of […]-induced LTB4 synthesis in rat whole blood after 15 mins; format: functional, tissue-based; conditions: 0.25 h
[25] = tested on: Mus musculus; test: Inhibition of arachidonic acid-induced LTB4 production in topically dosed mouse ear; format: functional, organism-based; how it was run: as §3
[26] = Solubility of the compound in transcutol; format: physicochemical
[27] = tested on: Mus musculus; test: Inhibition of arachidonic acid-induced cysteinyl leukotriene production in topically dosed mouse at 0.1%; format: functional; how it was run: as §3
[28] = tested on: Mus musculus; test: Inhibition of arachidonic acid-induced LTB4 production in topically dosed mouse at 0.1%; format: functional; how it was run: as §3
[29] = Solubility of the compound in water; format: physicochemical; conditions: buffer
[30] = species on record: Rattus norvegicus; test: Toxicity in rat assessed as change in body weight after 72 hrs; format: organism-based; conditions: in vivo; how it was run: as §1
[31] = Inhibition of […]-induced LTB4 synthesis in human leukocytes; format: functional, cell-based; conditions: Leukocyte
How it was run: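 Human leukocytes stimulated with calcium ionophore […]; LTB4 synthesis measured; IC50.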

[32] = tested on: Mus musculus; test: Inhibition of arachidonic acid-induced cysteinyl leukotriene production in topically dosed mouse at 1 to 10%; format: functional, organism-based
[33] = target: Cytochrome P450 2C9 (Homo sapiens, UniProt P11712); test: Inhibition of CYP2C9; format: ADME
Sequence of Cytochrome P450 2C9 (P11712 whole entry): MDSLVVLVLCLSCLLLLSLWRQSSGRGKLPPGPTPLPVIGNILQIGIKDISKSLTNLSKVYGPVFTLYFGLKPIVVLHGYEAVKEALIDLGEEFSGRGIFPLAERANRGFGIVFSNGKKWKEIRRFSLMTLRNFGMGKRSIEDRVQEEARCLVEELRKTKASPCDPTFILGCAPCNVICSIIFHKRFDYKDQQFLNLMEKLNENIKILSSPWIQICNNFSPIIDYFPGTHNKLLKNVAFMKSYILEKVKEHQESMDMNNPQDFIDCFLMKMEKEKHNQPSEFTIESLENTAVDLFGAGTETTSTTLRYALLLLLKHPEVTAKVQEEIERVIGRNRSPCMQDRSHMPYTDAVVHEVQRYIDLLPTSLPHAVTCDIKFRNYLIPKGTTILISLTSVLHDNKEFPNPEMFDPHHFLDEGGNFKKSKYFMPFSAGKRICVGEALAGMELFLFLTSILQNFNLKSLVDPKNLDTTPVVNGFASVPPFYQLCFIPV

## COc1cnc(-c2ccc(Cn3c(CC(C)(C)C(=O)[O-])c(SC(C)(C)C)c4cc(OCc5ccc(C)cn5)ccc43)cc2)nc1.[Na+]
[1]
  IC50: 2 nM
[2]
  half-life: 2 h
[3]
  IC50: 11 nM
[4]
  IC50: > 100000 nM
[5]
  IC50: > 100000 nM
[6]
  Activity: Non-toxic
[7]
  IC50: 161 nM
[8]
  inhibition in vivo at 30 mg/kg: 65%
[9]
  inhibition in vivo at 30 mg/kg: 33%
[10]
  IC50: 8800 nM
[11]
  IC50: 4 nM
[12]
  IC50: 81 nM
[13]
  inhibition: Dose-dependent effect
[14]
  Activity: Non-toxic
[15]
  inhibition: inactive
[16]
  IC50: > 30000 nM
[17]
  solubility: 75%
[18]
  inhibition: inactive
[19]
  inhibition (INH): 61%
[20]
  IC50: 26 nM
[21]
  Activity: Non-toxic
[22]
  concentration at 4.5 h: 1500 nM
[23]
  inhibition in vivo at 30 mg/kg: 57%
[24]
  IC50: 78 nM
[25]
  inhibition: Dose-dependent effect
[26]
  solubility: 15%
[27]
  inhibition (INH): 37%
[28]
  inhibition (INH): 55%
[29]
  solubility: 10%
[30]
  Activity: Non-toxic
[31]
  IC50: 0.6 nM
[32]
  inhibition: inactive
[33]
  IC50: 4500 nM
